Screening results as filed in PubChem.
CaV13 FRET inh – Primary screen for inhibitors of IQ motif and Ca2+-dependent inactivation inhibitor domain binding in CACNA1D, Förster resonance energy transfer in living cells, …; 340,000 tested, 0.098% active; inhibition, % at 12.3 µM; AID 743397; HEK cells, CFP/YFP FRET ICDI-IQ, plate reader, 10 min; percent FRET-ratio fall versus neutral wells;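 active means mean replicate inhibition of at least 30% and at least 1% of replicates passing that level; inconclusive means only one of the two criteria is met; inactive means neither criterion is met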
SIRT5 inh – sirtuin-5 (human) deacylase inhibition; Purified SirT5, succinyl-peptide AMC, trypsin-coupled fluorescence; inhibition, % at 15 µM; 330,000 tested, 1.1% active; in the data active means inhibition above about 15%; inconclusive means no clear call, values can overlap the other calls
S100A4 MyoIIA – S100A4-myosin IIA interaction inhibition | P26447 | S100A4/TAMRA-MyoIIA peptide fluorescence polarization | inhibition, % at 10.7 µM | 360,000 tested, 0.14% active;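 active means mean inhibition of at least 70% across replicates, with every replicate also reaching that level; inconclusive means mean inhibition reaches 70% but some replicates fall short; inactive means mean inhibition below 70%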
Target sequence (P26447 whole entry, looked up): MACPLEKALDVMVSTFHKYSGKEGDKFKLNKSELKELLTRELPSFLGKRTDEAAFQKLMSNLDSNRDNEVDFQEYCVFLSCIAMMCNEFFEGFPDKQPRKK
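incubation = readout 5 min after mixing, signal stable up to 60 min | system = S100A4 monomer protein | buffer or medium = HEPES pH 7.2 with CaCl2, KCl, NaCl, DTT, Triton | benchmarks = neutral control DMSO, positive control TFP | also added = fluorescent myosin IIA peptide, 5 nM | compound dosing = one concentration per compound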
DENV2 CPE rescue – inhibitors of DENV2 cytopathic effect; AID 651640; 350,000 tested, 1.7% active; CPE inhibition, % at 9.99 µM; DENV2-infected cells, cytopathic effect rescue, plate reader; in the data active means CPE inhibition above about 20%, passing the limit was not always enough; inconclusive means no clear call, values can overlap the other calls; tested in BHK-21 cells
MLL AF4-AF9 inh – inhibitors of human MLL-AF4/AF9 interaction. P42568. AlphaScreen, biotin-AF4 peptide binding to FLAG-AF9. inhibition, % at 10 µM. 350,000 tested, 0.47% active. AID 651704;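 active means every replicate reaching a set inhibition limit, whatever the replicate mean, cut at about 25% in these data; inconclusive means mean inhibition reaches that limit but some replicates miss it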
Target sequence (P42568 whole entry, looked up): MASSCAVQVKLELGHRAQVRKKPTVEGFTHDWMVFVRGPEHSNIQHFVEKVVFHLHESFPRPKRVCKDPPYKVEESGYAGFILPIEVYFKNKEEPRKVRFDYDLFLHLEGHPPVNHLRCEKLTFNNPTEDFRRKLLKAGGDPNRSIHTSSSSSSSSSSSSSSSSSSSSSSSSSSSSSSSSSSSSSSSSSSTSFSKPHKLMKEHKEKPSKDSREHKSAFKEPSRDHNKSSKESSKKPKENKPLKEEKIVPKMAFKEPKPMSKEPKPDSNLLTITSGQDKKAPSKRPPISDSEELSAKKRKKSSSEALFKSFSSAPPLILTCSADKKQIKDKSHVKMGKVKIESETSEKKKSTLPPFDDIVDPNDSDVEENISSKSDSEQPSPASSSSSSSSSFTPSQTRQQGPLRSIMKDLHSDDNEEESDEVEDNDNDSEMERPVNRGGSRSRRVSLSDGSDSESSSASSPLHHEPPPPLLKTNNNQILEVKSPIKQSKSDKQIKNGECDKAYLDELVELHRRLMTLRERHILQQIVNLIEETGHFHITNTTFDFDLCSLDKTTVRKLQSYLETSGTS
Numbers stand for hits; 0 = inactive; ? = inconclusive; - = no result given; ! = not confirmed by another sample. In the library only some 2.7% were active in any assay of this set; here they are far more common.

SMILES	CaV13 FRET inh	SIRT5 inh	S100A4 MyoIIA	DENV2 CPE rescue	MLL AF4-AF9 inh
CN1c2ccc(C3=CCCCC3)cc2[C@@H]2[C@@H](CCN2C(=O)C2CCCCC2)[C@H]1CO	-	0	0	0	25
O=C(O)CC1S/C(=N/N=C/C=C/c2ccccc2)NC1=O (configuration not stated)	0	0	0	0	0
Cc1cc2ccccn2c1C(=O)c1ccccc1Br	0	0	0	41.7	0
C[n+]1ccccc1COc1ccc(C(C)(C)C)cc1	0	0	0	23	0
O=C1NC[C@@H](CCCCN2CCN(CCc3ccc(O)cc3)C(=O)C2=O)N(Cc2ccccc2)C1=O	0	0	0	87	0
O=C(C[C@@H]1CC[C@@H]2[C@H](COC[C@H](O)CN2C(=O)c2ccc3c(c2)OCO3)O1)NCCN1CCCC1	-	0	0	31	0
Cc1cc(C(=O)Nc2cccc3c2O[C@@H](CN(C)CC2CC2)[C@H](C)CN([C@H](C)CO)C3=O)n(C)n1	-	0	0	0	0
CNC[C@@H]1Oc2c(NS(=O)(=O)c3ccccc3)cccc2C(=O)N([C@@H](C)CO)C[C@H]1C	-	0	0	0	0
C[C@@H]1CN([C@@H](C)CO)C(=O)c2cc(NC(=O)Cc3ccccc3)ccc2O[C@H]1CN(C)Cc1ccc(Oc2ccccc2)cc1	-	0	0	0	0
Cc1ccc(NCC(=O)N/N=C/c2cccc(Br)c2)cc1	0	16	0	31	0
C[C@H]1CN([C@@H](C)CO)C(=O)c2c(c3ccccc3n2C)-c2ccccc2CO[C@@H]1CN(C)Cc1cccc(C(F)(F)F)c1	-	0	0	0	0
CO[C@@H]1CN(C)C(=O)c2ccc(NC(=O)Nc3ccccc3)cc2OC[C@@H](C)N(C(C)=O)C[C@H]1C	-	21.8	0	25.9	0
C[C@@H]1CN([C@@H](C)CO)S(=O)(=O)c2ccc(Br)cc2O[C@H]1CN(C)CC1CCOCC1	-	-	-	0	-
CCCNC(=O)c1ccc2c(=O)c(O)c(-c3ccc(C)cc3)[nH]c2c1	0	0	0	0	0
O=C(Nc1ccc(F)cc1)Nn1cnnc1	0	0	0	0	0
Oc1cc2c(cc1C(c1ccc(Cl)c(Cl)c1)N1CCCC1)OCO2 (configuration not stated)	0	0	0	0	27
COc1ccc(NC(=O)Nc2cccc3c2O[C@@H](CN(C)Cc2ccc(Oc4ccccc4)cc2)[C@@H](C)CN([C@@H](C)CO)C3=O)cc1	-	15.3	0	?	0
C[C@@H]1CCCCO[C@H](CN(C)Cc2ccccc2)[C@@H](C)CN([C@H](C)CO)C(=O)c2cc(NC(=O)CCCCCC(=O)Nc3ccccc3N)ccc2O1	-	0	0	0	0
COc1ccc(S(=O)(=O)Nc2ccc3c(c2)C(=O)N([C@@H](C)CO)C[C@@H](C)[C@H](CN(C)C(=O)Nc2cccc4ccccc24)OCCCC[C@@H](C)O3)cc1	-	-	-	0	-
CCN(CC)c1ccc(NC(=S)NC(=O)C2CCC2)cc1	-	0	0	0	26
CC(C)(O)C#Cc1cccc(-c2nc(C(=O)N3CCN(Cc4ccccc4)CC3)cc3c2[C@@H](CCO)N(S(=O)C(C)(C)C)C3)c1 (some centres not stated)	-	0	0	0	0
Cc1noc(C)c1NC(=O)N(C)C[C@@H]1Oc2c(NS(=O)(=O)c3ccccc3)cccc2C(=O)N([C@@H](C)CO)C[C@@H]1C	-	0	0	125	0
C[C@H](CO)N1C[C@H](C)[C@H](CN(C)S(=O)(=O)c2ccc(F)cc2)Oc2c(NC(=O)c3ccc(-c4nccs4)cc3)cccc2C1=O	-	0	0	0	0
CCCCN1CC(COCc2ccccc2)Oc2cccc(Oc3ccc(SC)c(C)c3)c2S1(=O)=O (configuration not stated)	0	-	0	0	0
O=S(=O)(c1ccccc1)N1[C@@H]2CNC[C@H]1C2c1ccc(-c2ccccc2)cc1 (some centres not stated)	-	0	0	68	0
SMILES	CaV13 FRET inh	SIRT5 inh	S100A4 MyoIIA	DENV2 CPE rescue	MLL AF4-AF9 inh
C[C@@H]1CCCCO[C@H](CN(C)S(=O)(=O)c2ccc(Cl)cc2)[C@@H](C)CN([C@H](C)CO)C(=O)c2cc(NS(=O)(=O)c3ccccc3)ccc2O1	-	0	0	0	0
C[C@@H]1CN([C@@H](C)CO)C(=O)Cc2cc(NC(=O)c3ccncc3)ccc2O[C@H]1CN(C)Cc1ccc(C(=O)O)cc1	-	0	0	0	0
COC(=O)c1ccccc1-c1ccc(/C=N/NC(=O)c2cc3ccccc3o2)o1	0	-	-	-	-
Cc1ccc(-c2ccc(C(=O)O)o2)cc1Cl	0	0	0	0	27
C[C@@H]1CN([C@@H](C)CO)C(=O)c2cc(NC(=O)Nc3cccc4ccccc34)ccc2O[C@@H](C)CCCCO[C@@H]1CN(C)CC1CCCCC1	-	0	0	0	0
N#Cc1ccc(-c2ccc3c(c2)[C@H]2[C@H](CCN2C(=O)CN2CCOCC2)[C@H](CO)N3)cc1	-	0	0	0	0
CO[C@H](CN(C)Cc1cc(F)ccc1F)[C@@H](C)CN([C@H](C)CO)S(=O)(=O)c1ccc(Cl)cc1	-	0	0	0	0
C[C@@H]1CCCCO[C@@H](CN(C)Cc2ccc(Cl)c(Cl)c2)[C@@H](C)CN([C@@H](C)CO)C(=O)c2cc(NC(=O)NC3CCCCC3)ccc2O1	-	16	0	0	0
CCCOCc1ccc(O)c2ncccc12	0	0	0	0	0
COc1ccc(C(=O)c2sc3nc(-c4ccc(OC)cc4)ccc3c2N)cc1	134	0	0	-	0
CCOC(=O)C1=C[C@@H](C)N(S(=O)(=O)c2ccc(C)cc2)[C@H]1c1ccccc1	0	0	0	0	0
CCC(=O)N(C)C[C@H]1Oc2cc(-c3ccccc3F)ccc2S(=O)(=O)N([C@H](C)CO)C[C@H]1C	-	0	0	24.5!	0
C/C=C/c1ccc2c(c1)O[C@@H](CN(C)C)[C@H](C)CN([C@@H](C)CO)S2(=O)=O	-	0	0	0	0
COc1cccc(-c2ccc(C3[C@H]4CNC[C@@H]3N4Cc3cccnc3)cc2)c1 (some centres not stated)	-	-	-	28	-
COc1ccccc1CNC(=O)C[C@H]1C[C@H]2c3cc(NC(=O)C4CCC4)ccc3O[C@H]2[C@H](CO)O1	-	0	0	?	0
CCn1nc(C(=O)OCC(=O)N(CC(C)C)c2c(N)n(Cc3ccccc3)c(=O)[nH]c2=O)c2ccccc2c1=O	0	0	0	0	0
COc1ccc2c3c(n(C)c2c1)[C@@H](CO)NCC31CN(C(=O)c2ccccc2)C1	-	-	-	0	0
CC(=O)NCc1ccc(C(=O)COC(=O)COc2ccccc2)s1	0	0	0	0	0
C[C@@H]1CCCCO[C@@H](CN(C)C(=O)Cc2ccccc2)[C@@H](C)CN([C@@H](C)CO)C(=O)c2cc(NC(=O)Nc3ccc(F)cc3)ccc2O1	-	32	0	0	0
